Active and inactive are the calls of the source. The rule behind the calls is not given here.
How the values were obtained:
HeLa [1] = experiment: Induction of apoptosis in human HeLa cells assessed as increase in Mcl-1 short level at 1 to 3 uM after 24 hrs by Western blot analysis; assay type: functional, cell-based
Method in brief: (§1)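 Cells were treated at 1, 3 and 5 µM for 24 h at 37 °C. Lysis was in ice-cold Triton X-100 buffer with protease and phosphatase inhibitors; nuclear proteins were extracted separately. Protein was quantified by BCA. Lysates were separated by electrophoresis, transferred to nitrocellulose and blocked in non-fat milk for 1 h. Primary antibody was applied overnight at 4 °C and secondary for 1 h at 28 °C. Detection was by enhanced chemiluminescence.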

HeLa [2] = experiment: Induction of caspase-dependent apoptosis in human HeLa cells assessed as activation of caspase-3 at 1 to 3 uM after 24 hrs by Western blot analysis; assay type: functional, cell-based
Method in brief: (§2)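 Cleaved caspase-3 immunoblot. Cells were exposed at 1, 3 and 5 µM for 24 h at 37 °C, with paclitaxel 3 µM as positive control. Lysis was in ice-cold Triton X-100 buffer, and protein was measured by BCA. Lysates were separated by electrophoresis, transferred to nitrocellulose and blocked in milk. Primary antibody was applied overnight at 4 °C and secondary for 1 h at 28 °C. Detection was by enhanced chemiluminescence.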

HeLa [3] = experiment: Induction of apoptosis in human HeLa cells assessed as viable cells at 1 uM after 8 hrs by annexin-V FITC/propidium iodide staining based flow cytometric analysis relative to control; assay type: functional; conditions: read-out: Activity
Method in brief: (§3)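 Cells were grown in DMEM with 10% heat-inactivated FBS at 37 °C and 5% CO₂, then plated at 500,000 cells/well in 24-well plates. They were treated from a DMSO stock (DMSO ≤0.1%) for 8, 12 or 16 h. After a PBS wash, cells were resuspended in binding buffer (10 mM HEPES pH 7.4, 2.5 mM CaCl₂, 140 mM NaCl, 0.1% BSA), stained 40 min with FITC-annexin V, then with PI, and run on the flow cytometer immediately. Values are the mean of three independent experiments.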

HeLa [4] = experiment: Induction of nitric oxide production in human HeLa cells at 5 uM measured over 8 hrs by Griess reaction based assay relative to control; assay type: functional
Method in brief: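 Cells seeded at 2×10^6 cells/well for 12 h, then exposed to 1, 5 and 10 μM compound for 8 h at 37 °C. Culture supernatant mixed with Griess reagent (0.002% N-1-naphthyl-ethylenediamine dihydrochloride, 0.5% sulfanilic acid, 14% glacial acetic acid). Nitrite read by absorbance at 550 nm and compared with vehicle group.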

Homo sapiens = species: Homo sapiens; experiment: Inhibition of PKA phosphorylation (unknown origin) after 5 to 60 mins by bioluminescence assay
Method in brief: (§4)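 Kinase activity measured with compound at 1, 5, 10 and 50 μM, using a Kinase Reaction Rate Kit. Phosphorylation was followed by bioluminescent monitoring of ATP consumption, with light read at 5 min and 1 h. Staurosporine served as positive control. Data given as % kinase inhibition (% of control activity), from two separate experiments.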

MCF7 [5] = experiment: Induction of apoptosis in human MCF7 cells assessed as viable cells at 1 uM after 12 hrs by annexin-V FITC/propidium iodide staining based flow cytometric analysis relative to control; assay type: functional; conditions: MCF7, 12 h, read-out: Activity; method in brief: as §3
MCF7 [6] = experiment: Induction of caspase-dependent apoptosis in human MCF7 cells assessed as activation of caspase-3 at 1 to 3 uM after 24 hrs by Western blot analysis; assay type: functional, cell-based; method in brief: as §2
HeLa [7] = experiment: Cytotoxicity against human HeLa cells assessed as reduction in cell viability after 4 hrs by MTT assay; assay type: functional, cell-based
Method in brief: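 MTT: 10,000–20,000 cells/well attached for 16 h, then washed twice with serum-free RPMI. Treated with 1–200 µM for 4 h, 3 parallel runs per concentration. MTT added for 2 h; medium partly removed and isopropanol added. A590 read. Viability = (A treated − A doxorubicin)/(A medium − A doxorubicin)×100. Mean of three experiments, triplicate wells each.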

HeLa [8] = experiment: Induction of caspase-dependent apoptosis in human HeLa cells assessed as activation of caspase-6 at 1 to 3 uM after 24 hrs by Western blot analysis; assay type: functional, cell-based; method in brief: as §1
HeLa [9] = experiment: Induction of ROS generation in human HeLa cells at 5 uM after 8 hrs by DCFH-DA staining-based fluorescence spectrophotometric analysis relative to control; assay type: functional
Method in brief: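 DCFH-DA ROS: HeLa or MCF-7 cells at 2×10^6/well cultured 12 h, treated 4 or 8 h; t-BHP (10 μM) is the positive control. DCFH-DA 10 μM added for 10 min at 37 °C, cells washed twice with PBS. Fluorescence read at ex 485/em 520 nm. For the NAC arm, NAC (5 mM) is added to the medium before treatment.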

MCF7 [10] = experiment: Induction of ERK/MAPK signal transduction pathway in human MCF7 cells assessed as increase in c-fos level; assay type: cell-based
MCF7 [11] = experiment: Induction of apoptosis in human MCF7 cells assessed as late apoptotic cells at 1 uM after 12 hrs by annexin-V FITC/propidium iodide staining based flow cytometric analysis relative to control; assay type: functional; method in brief: as §3
HeLa [12] = experiment: Induction of nitric oxide production in human HeLa cells at 1 uM measured over 8 hrs by Griess reaction based assay relative to control; assay type: functional
Method in brief: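 Cells were plated at 2×10⁶ cells/well in 24-well plates for 12 h, then treated at 1, 5 and 10 µM for 8 h at 37 °C. Culture supernatant was mixed with Griess reagent (0.002% N-1-naphthylethylenediamine, 0.5% sulfanilic acid, 14% glacial acetic acid). Nitric oxide was quantified by absorbance at 550 nm.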

MCF7 [13] = experiment: Induction of caspase-dependent apoptosis in human MCF7 cells assessed as activation of caspase-8 at 1 to 3 uM after 24 hrs by Western blot analysis; assay type: functional, cell-based; method in brief: as §1
MCF7 [14] = experiment: Effect on mitochondrial membrane potential in human MCF7 cells assessed as shift change at 5 uM measured over 4 hrs by Rhodamine 123 dye-based fluorescence assay; assay type: functional, cell-based
Method in brief: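 Mitochondrial potential: HeLa or MCF-7 cells treated with 5 µM (final) for 1, 2, 4 and 8 h. Rhodamine 123 added, cells incubated 30 min at 37 °C, washed with PBS, and analysed by flow cytometry. Fluorescence histogram shift is compared with control.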

[15] = target: Mitogen-activated protein kinase; ERK1/ERK2 (Homo sapiens) (UniProt P27361+P28482); experiment: Activation of ERK1/2 phosphorylation in human MCF7 cells assessed as increase in ratio of phosphorylated ERK1/2 to total ERK1/2 level at 5 uM in presence of ERK1/2 inhibitor PD98059 by ELISA; assay type: cell-based
Chain of Mitogen-activated protein kinase; ERK1/ERK2 (Homo sapiens) (P27361 whole entry, looked up): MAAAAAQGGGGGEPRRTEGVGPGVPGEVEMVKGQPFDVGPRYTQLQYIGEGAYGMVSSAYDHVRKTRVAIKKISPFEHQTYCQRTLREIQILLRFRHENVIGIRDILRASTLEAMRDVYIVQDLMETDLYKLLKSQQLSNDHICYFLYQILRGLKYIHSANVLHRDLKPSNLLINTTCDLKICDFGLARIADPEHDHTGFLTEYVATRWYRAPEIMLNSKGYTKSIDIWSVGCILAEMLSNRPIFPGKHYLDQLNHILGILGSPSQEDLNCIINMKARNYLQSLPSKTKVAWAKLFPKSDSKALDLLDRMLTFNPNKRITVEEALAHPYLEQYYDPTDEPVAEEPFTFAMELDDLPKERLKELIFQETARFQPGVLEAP
Chain of Mitogen-activated protein kinase; ERK1/ERK2 (Homo sapiens) (P28482 whole entry, looked up): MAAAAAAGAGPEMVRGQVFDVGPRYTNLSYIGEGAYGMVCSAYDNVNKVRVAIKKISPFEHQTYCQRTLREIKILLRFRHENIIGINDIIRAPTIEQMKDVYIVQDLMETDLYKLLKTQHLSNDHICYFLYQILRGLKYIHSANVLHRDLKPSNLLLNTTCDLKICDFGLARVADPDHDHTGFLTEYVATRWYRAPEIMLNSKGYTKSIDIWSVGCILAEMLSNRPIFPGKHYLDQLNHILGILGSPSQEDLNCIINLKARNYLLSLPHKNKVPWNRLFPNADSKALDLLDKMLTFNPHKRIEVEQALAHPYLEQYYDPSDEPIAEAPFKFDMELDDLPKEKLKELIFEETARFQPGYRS
Method in brief: (§5)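 Cell-based ELISA: HeLa or MCF-7 cells (20×10^3/well) grown overnight at 37 °C, 5% CO2, treated with 5 μM, then fixed and blocked. Probed with rabbit anti-total and anti-phospho P38, JNK or ERK1/2 (1:100), then HRP anti-rabbit IgG. Result is the phospho/total ratio; inhibitor arms use […], […] or SP600125. n=3.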

[16] = target: c-Jun N-terminal kinase, JNK (Homo sapiens) (UniProt P45983+P53779+P45984); experiment: Activation of JNK phosphorylation in human MCF7 cells assessed as increase in ratio of phosphorylated JNK to total JNK level at 5 uM in presence of JNK inhibitor SP600125 by ELISA; assay type: cell-based; method in brief: as §5
[17] = target: Tyrosine-protein kinase ABL1 (Homo sapiens) (UniProt P00519); experiment: Inhibition of ABL phosphorylation (unknown origin) at 50 uM after 5 to 60 mins by bioluminescence assay; method in brief: as §4
Chain of Tyrosine-protein kinase ABL1 (Homo sapiens) (P00519 whole entry): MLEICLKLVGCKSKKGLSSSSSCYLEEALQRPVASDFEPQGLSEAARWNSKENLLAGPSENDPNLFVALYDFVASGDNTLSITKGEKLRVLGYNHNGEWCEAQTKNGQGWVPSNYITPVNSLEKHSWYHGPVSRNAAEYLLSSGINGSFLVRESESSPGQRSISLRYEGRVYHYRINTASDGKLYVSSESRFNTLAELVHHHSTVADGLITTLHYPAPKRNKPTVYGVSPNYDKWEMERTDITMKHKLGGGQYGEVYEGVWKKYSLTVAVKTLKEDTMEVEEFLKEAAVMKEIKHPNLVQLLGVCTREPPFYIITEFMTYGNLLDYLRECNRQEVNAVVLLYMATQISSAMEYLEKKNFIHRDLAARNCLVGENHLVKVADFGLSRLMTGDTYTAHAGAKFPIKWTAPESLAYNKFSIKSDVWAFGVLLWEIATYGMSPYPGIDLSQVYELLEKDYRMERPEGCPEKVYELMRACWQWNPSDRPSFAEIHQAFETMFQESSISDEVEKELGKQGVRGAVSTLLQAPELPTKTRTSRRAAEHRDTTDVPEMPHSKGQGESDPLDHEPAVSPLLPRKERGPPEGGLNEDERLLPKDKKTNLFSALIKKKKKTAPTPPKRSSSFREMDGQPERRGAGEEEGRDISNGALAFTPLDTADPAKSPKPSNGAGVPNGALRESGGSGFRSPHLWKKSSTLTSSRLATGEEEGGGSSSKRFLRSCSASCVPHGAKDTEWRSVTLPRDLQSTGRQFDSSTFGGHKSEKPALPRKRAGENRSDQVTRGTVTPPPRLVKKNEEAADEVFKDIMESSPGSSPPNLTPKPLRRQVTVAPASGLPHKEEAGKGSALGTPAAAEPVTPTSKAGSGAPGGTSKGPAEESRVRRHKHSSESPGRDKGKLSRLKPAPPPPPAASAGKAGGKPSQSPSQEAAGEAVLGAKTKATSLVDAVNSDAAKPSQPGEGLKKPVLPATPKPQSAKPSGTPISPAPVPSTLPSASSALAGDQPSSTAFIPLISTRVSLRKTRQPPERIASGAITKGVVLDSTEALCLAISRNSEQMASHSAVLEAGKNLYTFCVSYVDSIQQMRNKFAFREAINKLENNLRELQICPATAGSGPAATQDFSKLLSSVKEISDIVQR

## Cn1cc(/C=N\NC(=O)c2cn(C)c3ccc(Br)cc23)c2ccccc21
HeLa [1]
  Activity: Active
HeLa [2]
  Activity: inactive
HeLa [3]
  viability at 1 µM: 68.8%
HeLa [4]
  Activity: 42.4%
Homo sapiens
  inhibition: Dose-dependent effect
MCF7 [5]
  viability at 1 µM: 40.5%
MCF7 [6]
  Activity: inactive
HeLa [7]
  Activity: Dose-dependent effect
HeLa [7]; Homo sapiens, HeLa, 4 h, read-out: IC50
  IC50: 1.69 µM
HeLa [8]
  Activity: inactive
HeLa [9]
  Activity: 58.9%
MCF7 [10]
  Activity: Active
MCF7 [11]
  Activity: 35.72%
HeLa [12]
  Activity: 29.8%
MCF7 [13]
  Activity: inactive
MCF7 [14]
  Activity: Active
[15]
  Activity: inactive
[16]
  Activity: inactive
[17]
  inhibition: Active

Source: ChEMBL document CHEMBL4316598, “Synthesis, antiproliferative and apoptosis induction potential activities of novel bis(indolyl)hydrazide-hydrazone derivatives” (Bioorg Med Chem, 2019)
